ChEMBL document CHEMBL1154352, “Toll-like receptor 7 selective synthetic oligoribonucleotide agonists: synthesis and structure-activity relationship studies” (J Med Chem, 2009)

What was measured:
Assay type in all cases: functional, cell-based
[1] = test system: PBMC; experiment: Immunomodulatory activity in human PBMC assessed as induction of MCP1 after 24 hrs
Method in brief: (§1)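 Human PBMCs plated at 5 × 10^6 cells/mL; compounds dissolved in PBS added at various concentrations, 37 °C for 24 h. Supernatant cytokines/chemokines quantified with human Luminex multiplex kit.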

[2] = test system: PBMC; experiment: Immunomodulatory activity in human PBMC assessed as induction of IFNalpha after 24 hrs; method in brief: as §1
[3] = test system: PBMC; experiment: Immunomodulatory activity in human PBMC assessed as induction of MIP1beta after 24 hrs; method in brief: as §1
[4] = test system: PBMC; experiment: Immunomodulatory activity in human PBMC assessed as induction of IP10 after 24 hrs; method in brief: as §1
[5] = test system: PBMC; experiment: Immunomodulatory activity in human PBMC assessed as induction of IL12 after 24 hrs; method in brief: as §1
[6] = test system: PBMC; experiment: Immunomodulatory activity in human PBMC assessed as induction of IL6 after 24 hrs; method in brief: as §1
[7] = test system: PBMC; experiment: Immunomodulatory activity in human PBMC assessed as induction of IL10 after 24 hrs; method in brief: as §1
[8] = test system: PBMC; experiment: Immunomodulatory activity in human PBMC assessed as induction of IL1-beta after 24 hrs; method in brief: as §1
[9] = test system: PBMC; experiment: Immunomodulatory activity in human PBMC assessed as induction of TNFalpha after 24 hrs; method in brief: as §1

Measured: Activity

Nc1ccn([C@@H]2O[C@H](COP(=O)(S)O[C@H]3[C@@H](O)[C@H](n4cnc5c(N)ncnc54)O[C@@H]3COP(=O)(S)O[C@H]3[C@@H](O)[C@H](n4ccc5c(=O)[nH]c(N)nc54)O[C@@H]3COP(=O)(S)O[C@H]3[C@@H](O)[C@H](n4ccc(=O)[nH]c4=O)O[C@@H]3COP(=O)(S)O[C@H]3[C@@H](O)[C@H](n4ccc5c(=O)[nH]c(N)nc54)O[C@@H]3COP(=O)(S)O[C@H]3[C@@H](O)[C@H](n4cnc5c(N)ncnc54)O[C@@H]3COP(=O)(S)O[C@H]3[C@@H](O)[C@H](n4cnc5c(N)ncnc54)O[C@@H]3CO)[C@@H](OP(=O)(S)OC[C@H]3O[C@@H](n4ccc5c(=O)[nH]c(N)nc54)[C@H](O)[C@@H]3OP(=O)(S)OC[C@H]3O[C@@H](n4ccc(N)nc4=O)[C@H](O)[C@@H]3OP(=O)(S)OC[C@H]3O[C@@H](n4ccc(=O)[nH]c4=O)[C@H](O)[C@@H]3OP(=O)(S)OC[C@H]3O[C@@H](n4ccc(=O)[nH]c4=O)[C@H](O)[C@@H]3OP(=O)(S)OCC(O)COP(=O)(S)O[C@H]3[C@@H](O)[C@H](n4ccc(=O)[nH]c4=O)O[C@@H]3COP(=O)(S)O[C@H]3[C@@H](O)[C@H](n4ccc(=O)[nH]c4=O)O[C@@H]3COP(=O)(S)O[C@H]3[C@@H](O)[C@H](n4ccc(N)nc4=O)O[C@@H]3COP(=O)(S)O[C@H]3[C@@H](O)[C@H](n4ccc5c(=O)[nH]c(N)nc54)O[C@@H]3COP(=O)(S)O[C@H]3[C@@H](O)[C@H](n4ccc(N)nc4=O)O[C@@H]3COP(=O)(S)O[C@H]3[C@@H](O)[C@H](n4cnc5c(N)ncnc54)O[C@@H]3COP(=O)(S)O[C@H]3[C@@H](O)[C@H](n4ccc5c(=O)[nH]c(N)nc54)O[C@@H]3COP(=O)(S)O[C@H]3[C@@H](O)[C@H](n4ccc(=O)[nH]c4=O)O[C@@H]3COP(=O)(S)O[C@H]3[C@@H](O)[C@H](n4ccc5c(=O)[nH]c(N)nc54)O[C@@H]3COP(=O)(S)O[C@H]3[C@@H](O)[C@H](n4cnc5c(N)ncnc54)O[C@@H]3COP(=O)(S)O[C@H]3[C@@H](O)[C@H](n4cnc5c(N)ncnc54)O[C@@H]3CO)[C@H]2O)c(=O)n1 (some centres not stated)
active: [1] Dose-dependent effect | [2] Dose-dependent effect | [3] Dose-dependent effect | [4] Dose-dependent effect | [5] Dose-dependent effect | [6] Dose-dependent effect | [7] Dose-dependent effect | [8] Dose-dependent effect | [9] Dose-dependent effect

Nc1ccn([C@@H]2O[C@H](COP(=O)(S)O[C@H]3[C@@H](O)[C@H](n4cnc5c(N)ncnc54)O[C@@H]3COP(=O)(S)O[C@H]3[C@@H](O)[C@H](n4ccc5c(=O)[nH]c(N)nc54)O[C@@H]3COP(=O)(S)O[C@H]3[C@@H](O)[C@H](n4ccc(=O)[nH]c4=O)O[C@@H]3COP(=O)(S)O[C@H]3[C@@H](O)[C@H](n4ccc(=O)[nH]c4=O)O[C@@H]3COP(=O)(S)O[C@H]3[C@@H](O)[C@H](n4cnc5c(N)ncnc54)O[C@@H]3COP(=O)(S)O[C@H]3[C@@H](O)[C@H](n4cnc5c(N)ncnc54)O[C@@H]3CO)[C@@H](OP(=O)(S)OC[C@H]3O[C@@H](n4ccc5c(=O)[nH]c(N)nc54)[C@H](O)[C@@H]3OP(=O)(S)OC[C@H]3O[C@@H](n4ccc(N)nc4=O)[C@H](O)[C@@H]3OP(=O)(S)OC[C@H]3O[C@@H](n4ccc(=O)[nH]c4=O)[C@H](O)[C@@H]3OP(=O)(S)OC[C@H]3O[C@@H](n4ccc(=O)[nH]c4=O)[C@H](O)[C@@H]3OP(=O)(S)OCC(O)COP(=O)(S)O[C@H]3[C@@H](O)[C@H](n4ccc(=O)[nH]c4=O)O[C@@H]3COP(=O)(S)O[C@H]3[C@@H](O)[C@H](n4ccc(=O)[nH]c4=O)O[C@@H]3COP(=O)(S)O[C@H]3[C@@H](O)[C@H](n4ccc(N)nc4=O)O[C@@H]3COP(=O)(S)O[C@H]3[C@@H](O)[C@H](n4ccc5c(=O)[nH]c(N)nc54)O[C@@H]3COP(=O)(S)O[C@H]3[C@@H](O)[C@H](n4ccc(N)nc4=O)O[C@@H]3COP(=O)(S)O[C@H]3[C@@H](O)[C@H](n4cnc5c(N)ncnc54)O[C@@H]3COP(=O)(S)O[C@H]3[C@@H](O)[C@H](n4ccc5c(=O)[nH]c(N)nc54)O[C@@H]3COP(=O)(S)O[C@H]3[C@@H](O)[C@H](n4ccc(=O)[nH]c4=O)O[C@@H]3COP(=O)(S)O[C@H]3[C@@H](O)[C@H](n4ccc(=O)[nH]c4=O)O[C@@H]3COP(=O)(S)O[C@H]3[C@@H](O)[C@H](n4cnc5c(N)ncnc54)O[C@@H]3COP(=O)(S)O[C@H]3[C@@H](O)[C@H](n4cnc5c(N)ncnc54)O[C@@H]3CO)[C@H]2O)c(=O)n1 (some centres not stated)
active: [1] Dose-dependent effect | [2] Dose-dependent effect | [3] Dose-dependent effect | [4] Dose-dependent effect | [5] Dose-dependent effect | [6] Dose-dependent effect | [7] Dose-dependent effect | [8] Dose-dependent effect | [9] Dose-dependent effect

Nc1ccn([C@@H]2O[C@H](COP(=O)(S)O[C@H]3[C@@H](O)[C@H](n4cnc5c(N)ncnc54)O[C@@H]3COP(=O)(S)O[C@H]3[C@@H](O)[C@H](n4cnc5c(N)ncnc54)O[C@@H]3CO)[C@@H](OP(=O)(S)OC[C@H]3O[C@@H](n4ccc(=O)[nH]c4=O)[C@H](O)[C@@H]3OP(=O)(S)OC[C@H]3O[C@@H](n4ccc5c(=O)[nH]c(N)nc54)[C@H](O)[C@@H]3OP(=O)(S)OC[C@H]3O[C@@H](n4cnc5c(N)ncnc54)[C@H](O)[C@@H]3OP(=O)(S)OC[C@H]3O[C@@H](n4ccc(N)nc4=O)[C@H](O)[C@@H]3OP(=O)(S)OC[C@H]3O[C@@H](n4ccc5c(=O)[nH]c(N)nc54)[C@H](O)[C@@H]3OP(=O)(S)OC[C@H]3O[C@@H](n4ccc(N)nc4=O)[C@H](O)[C@@H]3OP(=O)(S)OC[C@H]3O[C@@H](n4ccc(=O)[nH]c4=O)[C@H](O)[C@@H]3OP(=O)(S)OC[C@H]3O[C@@H](n4ccc(=O)[nH]c4=O)[C@H](O)[C@@H]3OP(=O)(S)OCC(O)COP(=O)(S)O[C@H]3[C@@H](O)[C@H](n4ccc(=O)[nH]c4=O)O[C@@H]3COP(=O)(S)O[C@H]3[C@@H](O)[C@H](n4ccc(=O)[nH]c4=O)O[C@@H]3COP(=O)(S)O[C@H]3[C@@H](O)[C@H](n4ccc(N)nc4=O)O[C@@H]3COP(=O)(S)O[C@H]3[C@@H](O)[C@H](n4ccc5c(=O)[nH]c(N)nc54)O[C@@H]3COP(=O)(S)O[C@H]3[C@@H](O)[C@H](n4ccc(N)nc4=O)O[C@@H]3COP(=O)(S)O[C@H]3[C@@H](O)[C@H](n4cnc5c(N)ncnc54)O[C@@H]3COP(=O)(S)O[C@H]3[C@@H](O)[C@H](n4ccc5c(=O)[nH]c(N)nc54)O[C@@H]3COP(=O)(S)O[C@H]3[C@@H](O)[C@H](n4ccc(=O)[nH]c4=O)O[C@@H]3COP(=O)(S)O[C@H]3[C@@H](O)[C@H](n4ccc(N)nc4=O)O[C@@H]3COP(=O)(S)O[C@H]3[C@@H](O)[C@H](n4cnc5c(N)ncnc54)O[C@@H]3COP(=O)(S)O[C@H]3[C@@H](O)[C@H](n4cnc5c(N)ncnc54)O[C@@H]3CO)[C@H]2O)c(=O)n1 (some centres not stated)
active: [1] Dose-dependent effect | [2] Dose-dependent effect | [3] Dose-dependent effect | [4] Dose-dependent effect | [5] Dose-dependent effect | [6] Dose-dependent effect | [7] Dose-dependent effect | [8] Dose-dependent effect | [9] Dose-dependent effect
